The whole screen tested about 190,000 compounds, of which about 660 (0.35%) were called active.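 The calls were made as follows: active = activation factor of 2 or more at 20 µM; inactive = the rest.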 The entries come from a sample that favours actives as a whole.
Each compound was assayed against Mannose-6-phosphate isomerase (Homo sapiens) (UniProt P34949) (assay: MPI activation at elevated mannose 6-phosphate – biochemical, fluorescence intensity, near-saturating mannose 6-phosphate, primary screen (AID 1216)). Details: coupled PMI enzyme assay, resazurin fluorescence, 20 min; at 20 µM; hits give high values.
Method in brief: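 test system = human PMI in coupled enzyme assay | medium = HEPES-buffered pH 7.4 with magnesium and detergent | also added = 1.0 mM mannose-6-phosphate substrate with 0.22 mM NADP+ | compound = 20 µM single dose | times = 20 min incubation at room temperature | measured by = resorufin fluorescence (Ex 544/Em 590 nm) from resazurin via diaphorase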

Chain of Mannose-6-phosphate isomerase (Homo sapiens) (P34949 whole entry, looked up): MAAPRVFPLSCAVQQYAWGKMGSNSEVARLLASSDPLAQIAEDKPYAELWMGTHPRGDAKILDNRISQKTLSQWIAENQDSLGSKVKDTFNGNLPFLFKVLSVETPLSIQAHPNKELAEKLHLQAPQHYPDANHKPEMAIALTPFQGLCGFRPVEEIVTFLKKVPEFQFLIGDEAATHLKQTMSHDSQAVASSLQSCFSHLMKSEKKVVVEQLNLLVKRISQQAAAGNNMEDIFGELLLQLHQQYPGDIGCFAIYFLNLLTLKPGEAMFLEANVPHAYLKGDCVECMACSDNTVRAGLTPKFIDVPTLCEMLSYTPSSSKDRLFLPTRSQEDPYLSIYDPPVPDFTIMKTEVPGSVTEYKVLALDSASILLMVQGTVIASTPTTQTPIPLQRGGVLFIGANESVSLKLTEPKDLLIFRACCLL

Compound | activation factor
O=C(CSC1c2ccccc2-c2ccccc21)N/N=C/c1ccccc1 | 0.9 (inactive)
O=C1N=c2ccccc2=C/C1=C\c1c(O)[nH]c(=S)[nH]c1=O | 2.1 (active)
Cc1ccc2c(c1)=C/C(=C\c1c(O)[nH]c(=O)[nH]c1=O)C(=O)N=2 | 0.5 (inactive)
COc1ccccc1N=Nc1c(O)[nH]c(=S)[nH]c1=O | 0.9 (inactive)
Cc1cccc(OP(=O)(Oc2cccc(C)c2)OC(c2ccccc2)C(F)(F)F)c1 (stereo not given) | 0.9 (inactive)
